Results: ChEMBL document CHEMBL1147958, “Evaluation of the anti-inflammatory and anti-nociceptive activities of novel synthesized melatonin analogues” (2007)

Legend:
Rattus norvegicus [1] = experiment: Inhibition of carrageenan-induced paw oedema in Sprague-Dawley rat at 5.13 mg/kg, sc after 3 hrs; format: functional; conditions: read-out: Inhibition, route subcutaneous
Outline: (§1)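 Rats (n = 6/group) got the test agent s.c. (0.5 mL) as a 30 min pretreatment. Oedema was induced by sub-plantar 1% lambda-carrageenan in saline into the right hind paw, with saline in the contralateral paw. Paw volume was measured by plethysmometer before injection and at 1, 2, 3 and 4 h, and expressed as % change from pre-drug values.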

Rattus norvegicus [2] = experiment: […] in Sprague-Dawley rat assessed as inhibition of indomethacin-induced gastric lesions severity at 5.13 mg/kg, sc; format: functional; conditions: Stomach, route subcutaneous
Outline: (§2)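 Sprague-Dawley rats (120–130 g, food and water ad libitum) got indomethacin 20 mg/kg s.c. to induce gastric mucosal damage, with the test agent given s.c. at the time of indomethacin injection. Rats were killed 24 h later. Stomachs were opened along the greater curvature, rinsed with saline, and lesions counted and severity-scored on a previously described scale. Results are % decrease versus the indomethacin control.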

Rattus norvegicus [3] = experiment: Antinociceptive activity in Sprague-Dawley rat at 5.13 mg/kg, sc assessed as increase in latency time after 1 hr by hot plate method; format: functional; conditions: route subcutaneous
Outline: (§3)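 Rats (n = 6/group) were dosed s.c. 30 min before testing on a hot-plate held at 52 °C, 30 s cut-off. Reaction latency was read at 1 and 2 h and expressed as % increase over each group's pre-drug basal latency, with indomethacin as the reference control. Groups were compared by ANOVA and Duncan's test.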

Mus musculus [4] = experiment: Antinociceptive activity in Swiss Albino mouse assessed as inhibition of acetic acid-induced writhes per 30 min at 5.13 mg/kg, sc; conditions: 0.5 h, read-out: Inhibition
Rattus norvegicus [5] = experiment: Inhibition of carrageenan-induced paw oedema in Sprague-Dawley rat at 5.13 mg/kg, sc after 1 hr; format: functional; conditions: read-out: Inhibition, route subcutaneous; outline: as §1
Rattus norvegicus [6] = experiment: Antinociceptive activity in Sprague-Dawley rat at 5.13 mg/kg, sc assessed as increase in latency time after 2 hrs by hot plate method; format: functional; conditions: route subcutaneous; outline: as §3
Rattus norvegicus [7] = experiment: Inhibition of carrageenan-induced paw oedema in Sprague-Dawley rat at 5.13 mg/kg, sc after 2 hrs; format: functional; conditions: read-out: Inhibition, route subcutaneous; outline: as §1
Rattus norvegicus [8] = experiment: Antinociceptive activity in Sprague-Dawley rat assessed as inhibition of number of indomethacin-induced gastric lesions at 5.13 mg/kg, sc; format: functional; conditions: Stomach, route subcutaneous; outline: as §2
Rattus norvegicus [9] = experiment: Inhibition of carrageenan-induced paw oedema in Sprague-Dawley rat at 5.13 mg/kg, sc after 4 hrs; format: functional; conditions: read-out: Inhibition, route subcutaneous; outline: as §1
Rattus norvegicus [10] = experiment: Antinociceptive activity in Sprague-Dawley rat assessed as inhibition of number of indomethacin-induced gastric lesions at 5.16 mg/kg, sc; format: functional; conditions: Stomach, route subcutaneous; outline: as §2
Mus musculus [11] = experiment: Antinociceptive activity in Swiss Albino mouse assessed as inhibition of acetic acid-induced writhes per 30 min at 5.16 mg/kg, sc; conditions: 0.5 h, read-out: Inhibition
Rattus norvegicus [12] = experiment: Inhibition of carrageenan-induced paw oedema in Sprague-Dawley rat at 5.16 mg/kg, sc after 2 hrs; format: functional; conditions: route subcutaneous; outline: as §1
Rattus norvegicus [13] = experiment: Inhibition of carrageenan-induced paw oedema in Sprague-Dawley rat at 5.16 mg/kg, sc after 3 hrs; format: functional; conditions: read-out: Inhibition, route subcutaneous; outline: as §1
Rattus norvegicus [14] = experiment: Inhibition of carrageenan-induced paw oedema in Sprague-Dawley rat at 5.16 mg/kg, sc after 4 hrs; format: functional; conditions: route subcutaneous; outline: as §1
Rattus norvegicus [15] = experiment: Antinociceptive activity in Sprague-Dawley rat at 5.16 mg/kg, sc assessed as increase in latency time after 1 hr by hot plate method; format: functional; conditions: route subcutaneous; outline: as §3
Rattus norvegicus [16] = experiment: Antinociceptive activity in Sprague-Dawley rat at 5.16 mg/kg, sc assessed as increase in latency time after 2 hrs by hot plate method; format: functional; conditions: route subcutaneous; outline: as §3
Rattus norvegicus [17] = experiment: […] in Sprague-Dawley rat assessed as inhibition of indomethacin-induced gastric lesions severity at 5.16 mg/kg, sc; format: functional; conditions: Stomach, route subcutaneous; outline: as §2
Rattus norvegicus [18] = experiment: Inhibition of carrageenan-induced paw oedema in Sprague-Dawley rat at 5.16 mg/kg, sc after 1 hr; format: functional; conditions: read-out: Inhibition, route subcutaneous; outline: as §1
Rattus norvegicus [19] = experiment: Inhibition of carrageenan-induced paw oedema in Sprague-Dawley rat at 6.88 mg/kg, sc after 1 hr; format: functional; conditions: read-out: Inhibition, route subcutaneous; outline: as §1
Rattus norvegicus [20] = experiment: Inhibition of carrageenan-induced paw oedema in Sprague-Dawley rat at 6.88 mg/kg, sc after 2 hrs; format: functional; conditions: read-out: Inhibition, route subcutaneous; outline: as §1
Rattus norvegicus [21] = experiment: Inhibition of carrageenan-induced paw oedema in Sprague-Dawley rat at 6.88 mg/kg, sc after 3 hrs; format: functional; conditions: read-out: Inhibition, route subcutaneous; outline: as §1
Rattus norvegicus [22] = experiment: Inhibition of carrageenan-induced paw oedema in Sprague-Dawley rat at 6.88 mg/kg, sc after 4 hrs; format: functional; conditions: read-out: Inhibition, route subcutaneous; outline: as §1
Rattus norvegicus [23] = experiment: Antinociceptive activity in Sprague-Dawley rat assessed as inhibition of number of indomethacin-induced gastric lesions at 6.88 mg/kg, sc; format: functional; conditions: Stomach, route subcutaneous; outline: as §2
Rattus norvegicus [24] = experiment: Antinociceptive activity in Sprague-Dawley rat at 6.88 mg/kg, sc assessed as increase in latency time after 2 hrs by hot plate method; format: functional; conditions: route subcutaneous; outline: as §3
Rattus norvegicus [25] = experiment: Antinociceptive activity in Sprague-Dawley rat at 6.88 mg/kg, sc assessed as increase in latency time after 1 hr by hot plate method; format: functional; conditions: route subcutaneous; outline: as §3
Rattus norvegicus [26] = experiment: […] in Sprague-Dawley rat assessed as inhibition of indomethacin-induced gastric lesions severity at 6.88 mg/kg, sc; format: functional; conditions: Stomach, route subcutaneous; outline: as §2
Mus musculus [27] = experiment: Antinociceptive activity in Swiss Albino mouse assessed as inhibition of acetic acid-induced writhes per 30 min at 6.88 mg/kg, sc; conditions: 0.5 h, read-out: Inhibition
Rattus norvegicus [28] = experiment: Antinociceptive activity in Sprague-Dawley rat at 5.40 mg/kg, sc assessed as increase in latency time after 1 hr by hot plate method; format: functional; conditions: dose 5.4 mg/kg; route subcutaneous; outline: as §3
Rattus norvegicus [29] = experiment: Inhibition of carrageenan-induced paw oedema in Sprague-Dawley rat at 5.40 mg/kg, sc after 1 hr; format: functional; conditions: read-out: Inhibition, route subcutaneous; outline: as §1
Mus musculus [30] = experiment: Antinociceptive activity in Swiss Albino mouse assessed as inhibition of acetic acid-induced writhes per 30 min at 5.40 mg/kg, sc; conditions: 0.5 h
Rattus norvegicus [31] = experiment: Antinociceptive activity in Sprague-Dawley rat assessed as inhibition of number of indomethacin-induced gastric lesions at 5.40 mg/kg, sc; format: functional; conditions: Stomach, route subcutaneous; outline: as §2
Rattus norvegicus [32] = experiment: Inhibition of carrageenan-induced paw oedema in Sprague-Dawley rat at 5.40 mg/kg, sc after 2 hrs; format: functional; conditions: read-out: Inhibition, route subcutaneous; outline: as §1
Rattus norvegicus [33] = experiment: Antinociceptive activity in Sprague-Dawley rat at 5.40 mg/kg, sc assessed as increase in latency time after 2 hrs by hot plate method; format: functional; conditions: dose 5.4 mg/kg; route subcutaneous; outline: as §3
Rattus norvegicus [34] = experiment: Inhibition of carrageenan-induced paw oedema in Sprague-Dawley rat at 5.40 mg/kg, sc after 3 hrs; format: functional; conditions: read-out: Inhibition, route subcutaneous; outline: as §1
Rattus norvegicus [35] = experiment: Inhibition of carrageenan-induced paw oedema in Sprague-Dawley rat at 5.40 mg/kg, sc after 4 hrs; format: functional; conditions: read-out: Inhibition, route subcutaneous; outline: as §1
Rattus norvegicus [36] = experiment: […] in Sprague-Dawley rat assessed as inhibition of indomethacin-induced gastric lesions severity at 5.40 mg/kg, sc; format: functional; conditions: Stomach, route subcutaneous; outline: as §2
Rattus norvegicus [37] = experiment: Antinociceptive activity in sc dosed Sprague-Dawley rat assessed as increase in latency time after 1 hr by hot plate method; format: functional; outline: as §3
Rattus norvegicus [38] = experiment: Antinociceptive activity in sc dosed Sprague-Dawley rat assessed as increase in latency time after 2 hrs by hot plate method; format: functional; outline: as §3
Rattus norvegicus [39] = experiment: Inhibition of carrageenan-induced paw oedema in Sprague-Dawley rat at 4 mg/kg, sc after 3 hrs; format: functional; conditions: read-out: Inhibition, route subcutaneous; outline: as §1
Rattus norvegicus [40] = experiment: Antinociceptive activity in Sprague-Dawley rat at 4 mg/kg, sc assessed as increase in latency time after 1 hr by hot plate method; format: functional; conditions: route subcutaneous; outline: as §3
Rattus norvegicus [41] = experiment: Inhibition of carrageenan-induced paw oedema in Sprague-Dawley rat at 4 mg/kg, sc after 1 hr; format: functional; conditions: read-out: Inhibition, route subcutaneous; outline: as §1
Rattus norvegicus [42] = experiment: […] in Sprague-Dawley rat assessed as inhibition of number of indomethacin-induced gastric lesions at 4 mg/kg, sc; format: functional; conditions: Stomach, route subcutaneous; outline: as §2
Mus musculus [43] = experiment: Antinociceptive activity in Swiss Albino mouse assessed as inhibition of acetic acid-induced writhes per 30 min at 4 mg/kg, sc; conditions: 0.5 h, read-out: Inhibition
Rattus norvegicus [44] = experiment: Inhibition of carrageenan-induced paw oedema in Sprague-Dawley rat at 4 mg/kg, sc after 4 hrs; format: functional; conditions: read-out: Inhibition, route subcutaneous; outline: as §1
Rattus norvegicus [45] = experiment: Inhibition of carrageenan-induced paw oedema in Sprague-Dawley rat at 4 mg/kg, sc after 2 hrs; format: functional; conditions: read-out: Inhibition, route subcutaneous; outline: as §1
Rattus norvegicus [46] = experiment: Antinociceptive activity in Sprague-Dawley rat at 4 mg/kg, sc assessed as increase in latency time after 2 hrs by hot plate method; format: functional; conditions: route subcutaneous; outline: as §3
Rattus norvegicus [47] = experiment: […] in Sprague-Dawley rat assessed as inhibition of indomethacin-induced gastric lesions severity at 4 mg/kg, sc; format: functional; conditions: Stomach, route subcutaneous; outline: as §2

COc1ccc2c(c1)c(CCNC(C)=O)c1n2C(=O)C=C1C
inhibition in vivo at 5.13 mg/kg (Rattus norvegicus [1]): 43% | inhibition in vivo at 5.13 mg/kg (Rattus norvegicus [2]): 82.6% | Activity (Rattus norvegicus [3]): 116.6% | inhibition in vivo at 5.13 mg/kg (Mus musculus [4]): 68.7% | inhibition in vivo at 5.13 mg/kg (Rattus norvegicus [5]): 67.3% | Activity (Rattus norvegicus [6]): 144.6% | inhibition in vivo at 5.13 mg/kg (Rattus norvegicus [7]): 59.4% | inhibition in vivo at 5.13 mg/kg (Rattus norvegicus [8]): 72.6% | inhibition in vivo at 5.13 mg/kg (Rattus norvegicus [9]): 28.8%

COc1ccc2c(c1)c(CCNC(C)=O)c1n2C(=O)CC1=O
inhibition in vivo at 5.16 mg/kg (Rattus norvegicus [10]): 43.5% | inhibition in vivo at 5.16 mg/kg (Mus musculus [11]): 24.4% | inhibition in vivo at 5.16 mg/kg (Rattus norvegicus [12]): -35.7% | inhibition in vivo at 5.16 mg/kg (Rattus norvegicus [13]): 30% | inhibition in vivo at 5.16 mg/kg (Rattus norvegicus [14]): -27.1% | Activity (Rattus norvegicus [15]): 103.6% | Activity (Rattus norvegicus [16]): 132.3% | inhibition in vivo at 5.16 mg/kg (Rattus norvegicus [17]): 54.8% | inhibition in vivo at 5.16 mg/kg (Rattus norvegicus [18]): 42.9%

COc1ccc2c(c1)c(CCNC(C)=O)c1n2CC(c2ccccc2)=C(C#N)C1=N
inhibition in vivo at 6.88 mg/kg (Rattus norvegicus [19]): 52.2% | inhibition in vivo at 6.88 mg/kg (Rattus norvegicus [20]): 55.2% | inhibition in vivo at 6.88 mg/kg (Rattus norvegicus [21]): 48% | inhibition in vivo at 6.88 mg/kg (Rattus norvegicus [22]): 36.3% | inhibition in vivo at 6.88 mg/kg (Rattus norvegicus [23]): 30.2% | Activity (Rattus norvegicus [24]): 56.2% | Activity (Rattus norvegicus [25]): 31.7% | inhibition in vivo at 6.88 mg/kg (Rattus norvegicus [26]): 53.6% | inhibition in vivo at 6.88 mg/kg (Mus musculus [27]): 40.7%

COc1ccc2c(c1)c(CCNC(C)=O)c1n2C(=N)C=C1NN
Activity (Rattus norvegicus [28]): 43.7% | inhibition in vivo at 5.4 mg/kg (Rattus norvegicus [29]): 54.8% | inhibition in vivo at 5.4 mg/kg (Mus musculus [30]): -81.1% | inhibition in vivo at 5.4 mg/kg (Rattus norvegicus [31]): 53.9% | inhibition in vivo at 5.4 mg/kg (Rattus norvegicus [32]): 52.6% | Activity (Rattus norvegicus [33]): 243.7% | inhibition in vivo at 5.4 mg/kg (Rattus norvegicus [34]): 44.2% | inhibition in vivo at 5.4 mg/kg (Rattus norvegicus [35]): 36.8% | inhibition in vivo at 5.4 mg/kg (Rattus norvegicus [36]): 57.7%

COc1ccc2c(c1)c(CC(=O)O)c(C)n2C(=O)c1ccc(Cl)cc1 [INDOMETHACIN]
Activity (Rattus norvegicus [37]): 176.7% | Activity (Rattus norvegicus [38]): 286.6%

COc1ccc2[nH]cc(CCNC(C)=O)c2c1 [MELATONIN]
inhibition in vivo at 4 mg/kg (Rattus norvegicus [39]): 44.4% | Activity (Rattus norvegicus [40]): 39.7% | inhibition in vivo at 4 mg/kg (Rattus norvegicus [41]): 50.8% | inhibition in vivo at 4 mg/kg (Rattus norvegicus [42]): 56.3% | inhibition in vivo at 4 mg/kg (Mus musculus [43]): 55.6% | inhibition in vivo at 4 mg/kg (Rattus norvegicus [44]): 30% | inhibition in vivo at 4 mg/kg (Rattus norvegicus [45]): 50.1% | Activity (Rattus norvegicus [46]): 96% | inhibition in vivo at 4 mg/kg (Rattus norvegicus [47]): 69%
